Consider seven compounds from article PMC7114172 (ACS Omega, 2020).

Experiment [1] has as its system LPS E. coli K-235. In words: LPS binding, dansyl cadaverine. On the set-up: species or system Escherichia coli. Conditions: LPS E. coli K-235 280 μg/mL, DC 12 μM, 10 mM phosphate buffer pH 7.4, 25 °C. Summed up: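 Test peptide was added in small successive aliquots to a preformed DC:LPS complex. […] Excitation was at 340 nm and emission scanned 420–600 nm (slits 2.5/5 nm). Probe occupancy was calculated as (F−F0)/(Fmax−F0), where F0 is DC alone, Fmax is DC at maximum LPS, and F is DC–LPS at each peptide concentration. A positive-control peptide was run first.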

Experiment [2] has as its system E. coli K-12 strain MG1655 (CGSC-7740). Conditions: concentration at which no viable colonies are formed; 10 mM phosphate buffer pH 7.4; cited from earlier work.
For experiment [3], the system named is S. aureus (ATCC 8530). To be noted: concentration at which no viable colonies are formed; 10 mM phosphate buffer pH 7.4; cited from earlier work.

Bridge positions count the residues as written; N and C are the ends. Square brackets hold non-standard residues; d marks the D form. Ends that are not written are not given here. Peptide text beside a SMILES is read from it. * marks the point of attachment. Myristoyl = CCCCCCCCCCCCCC(=O)*; Phe(ol) = N[C@H](CO)Cc1ccccc1; Aib = CC(C)(N)C(=O)O; NHCH2CH2OH = OCCN*; For = O=C*

For the compound `CC(=O)NC(C)(C)C(=O)N1CCC[C@H]1C(=O)NC(C)(C)C(=O)N[C@@H](C)C(=O)NC(C)(C)C(=O)N[C@@H](C)C(=O)N[C@@H](CCC(N)=O)C(=O)NC(C)(C)C(=O)N[C@H](C(=O)NC(C)(C)C(=O)NCC(=O)N[C@@H](CC(C)C)C(=O)NC(C)(C)C(=O)N1CCC[C@H]1C(=O)N[C@H](C(=O)NC(C)(C)C(=O)NC(C)(C)C(=O)N[C@@H](CCC(=O)O)C(=O)N[C@@H](CCC(N)=O)C(=O)N[C@H](CO)Cc1ccccc1)C(C)C)C(C)C` [alamethicin] (Ac-[Aib]P[Aib]A[Aib]AQ[Aib]V[Aib]GL[Aib]PV[Aib][Aib]EQ[Phe(ol)]; N-terminus assumed), in experiment [1], the “Relative binding affinity to LPS (DC displacement)” value (shortened to “Relative binding affinity to LPS”) is given as “weak affinity as compared to polymyxin B”.
`CC(C)C[C@@H](NC(=O)[C@H](C)NC(=O)CNC(=O)[C@@H](NC=O)C(C)C)C(=O)N[C@@H](C)C(=O)N[C@@H](C(=O)N[C@H](C(=O)N[C@@H](C(=O)N[C@@H](Cc1c[nH]c2ccccc12)C(=O)N[C@H](CC(C)C)C(=O)N[C@@H](Cc1c[nH]c2ccccc12)C(=O)N[C@H](CC(C)C)C(=O)N[C@@H](Cc1c[nH]c2ccccc12)C(=O)N[C@H](CC(C)C)C(=O)N[C@@H](Cc1c[nH]c2ccccc12)C(=O)NCCO)C(C)C)C(C)C)C(C)C` [gramicidin A] (For-VGA[dL]A[dV]V[dV]W[dL]W[dL]W[dL]W-NHCH2CH2OH; N-terminus and C-terminus assumed): in experiment [1], the “Relative binding affinity to LPS” value is reported as “weak affinity as compared to polymyxin B”.
As to “ACPIFTKIQGTYRGKAKCK (disulfide 2-18 (inferred)) [Phd1]”, the “Relative binding affinity to LPS” value in experiment [1] was “more affinity as compared to Phd2-3 and MPhd2-3”. Besides, in experiment [2], the “MBC, E. coli” value was 19 µM. Moreover, the “MBC, S. aureus” value in experiment [3] is 20 µM.
In the case of “Myristoyl-ACPIFTKIQGTYRGKAKCK (disulfide 2-18 (inferred)) [MPhd1]”, in experiment [1], the “Relative binding affinity to LPS” value was “more affinity as compared to Phd2-3 and MPhd2-3”. In addition, the “MBC, E. coli” value in experiment [2] is 5 µM. The “MBC, S. aureus” value in experiment [3] is 5 µM.
For the compound “Myristoyl-FCPRRYKQIGTGLPGTKCK (disulfide 2-18 (inferred)) [MPhd2]”, the “MBC, E. coli” value in experiment [2] is 6 µM. For the same compound, the “MBC, S. aureus” value in experiment [3] was 5 µM.
Turning to “Myristoyl-SCLPKEEQIGKSTRGRKCRRKK (disulfide 2-18 (inferred)) [MPhd3]”, the “MBC, E. coli” value in experiment [2] was 4 µM. The “MBC, S. aureus” value in experiment [3] is 4 µM.
Take “cyclized isooctanoyl BTBB(BF^dLBBT) (lariat or depsi) [polymyxin B]”: in experiment [1], the “Relative binding affinity to LPS” value is “strong binding compared to HBD2-3 as well as LL37 and melittin”.
